Source: ChEMBL document CHEMBL4825764, “Flavonoid Monomers as Potent, Nontoxic, and Selective Modulators of the Breast Cancer Resistance Protein (ABCG2)” (J Med Chem, 2021)
Active and inactive are the calls of the source. The rule behind the calls is not given here.

Key:
[1] = biological target: T1, Broad substrate specificity ATP-binding cassette transporter ABCG2 (Homo sapiens, UniProt Q9UNQ0); assay: Inhibition of BCRP (unknown origin) expressed in HEK293/R2 cells assessed as fold increase in mitoxantrone accumulation at 1 uM after 4 days by flow cytometry analysis; assay type: cell-based; conditions: hek293/r2, 96 h, time 4 day
T1 sequence (Q9UNQ0 whole entry): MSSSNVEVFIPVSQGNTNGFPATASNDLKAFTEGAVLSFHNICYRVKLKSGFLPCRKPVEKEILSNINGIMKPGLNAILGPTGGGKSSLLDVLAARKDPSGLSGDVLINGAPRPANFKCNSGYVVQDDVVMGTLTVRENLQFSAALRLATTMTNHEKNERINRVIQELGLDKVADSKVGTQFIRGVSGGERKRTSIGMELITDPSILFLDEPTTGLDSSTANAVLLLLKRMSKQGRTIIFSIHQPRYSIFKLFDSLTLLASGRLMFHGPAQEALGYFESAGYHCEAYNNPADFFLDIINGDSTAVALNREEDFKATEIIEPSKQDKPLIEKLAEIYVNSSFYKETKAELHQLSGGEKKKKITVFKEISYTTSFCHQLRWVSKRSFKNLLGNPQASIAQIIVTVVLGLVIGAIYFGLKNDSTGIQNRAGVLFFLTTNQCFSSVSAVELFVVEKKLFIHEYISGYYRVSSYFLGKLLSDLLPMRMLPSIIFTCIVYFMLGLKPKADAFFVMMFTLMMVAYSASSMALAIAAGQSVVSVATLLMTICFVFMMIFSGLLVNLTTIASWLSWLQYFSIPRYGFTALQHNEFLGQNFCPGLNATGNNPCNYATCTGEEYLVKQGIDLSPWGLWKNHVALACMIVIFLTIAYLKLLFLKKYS
Procedure, shortened: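 HEK293/R2 cells were treated 4 days at 37 °C with 1 μM modulator or 0.1% DMSO, washed, then given the mitoxantrone accumulation assay with flow cytometry read-out. Data are relative to DMSO, N = 5 independent experiments.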

L929 = assay: Cytotoxicity against mouse L929 cells assessed as reduction in cell viability; assay type: cell-based
Homo sapiens [2] = species: Homo sapiens; assay: Selectivity index, ratio of EC50 for inhibition of P-gp (unknown origin) expressed in LCC6MDR cells assessed as reversal of paclitaxel resistance to EC50 for inhibition of BCRP (unknown origin) transfected in HEK293/R2 cells assessed as reversal of topotecan resistance; assay type: cell-based
Procedure, shortened: (§1)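 Selectivity index is the EC50 against the other transporter's line divided by the EC50 in the BCRP line. All values come from 5-day MTS reversal assays. These use topotecan in HEK293/R2 (0–2000 nM) or MCF7-MX100 (0–100 μM), doxorubicin in 2008/MRP1, and paclitaxel in LCC6MDR, each with modulator at 0–1000 nM.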

Homo sapiens [3] = species: Homo sapiens; assay: Selectivity index, ratio of EC50 for inhibition of MRP1 (unknown origin) expressed in 2008/MRP1 cells assessed as reversal of doxorubicin resistance to EC50 for inhibition of BCRP (unknown origin) transfected in HEK293/R2 cells assessed as reversal of topotecan resistance; assay type: cell-based; procedure, shortened: as §1
2008 = assay: Selectivity index, ratio of EC50 for inhibition of MRP1 (unknown origin) expressed in 2008/MRP1 cells assessed as reversal of doxorubicin resistance to Inhibition of BCRP (unknown origin) expressed in MCF7/MX100 cells assessed as reversal of topotecan resistance; assay type: cell-based; conditions: Homo sapiens; procedure, shortened: as §1
[4] = biological target: T1, Broad substrate specificity ATP-binding cassette transporter ABCG2; assay: Inhibition of BCRP (unknown origin) expressed in human HEK293/R2 cells assessed as increase in intracellular topotecan accumulation by measuring fold change at 2 uM after 2 hrs in presence of topotecan by flow cytometry analysis relative to control; assay type: cell-based; conditions: hek293/r2, 2 h
Procedure, shortened: (§2)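 5 × 10^5 HEK293/pcDNA3.1 or HEK293/R2 cells in 1 mL were incubated 2 hr at 37 °C with 50 μM topotecan or 5 μM mitoxantrone plus 1 or 2 μM modulator, with DMSO as the vehicle control. Cells were washed in cold PBS and resuspended in FACS buffer. Flow cytometry read FL1 (topotecan) or FL4 (mitoxantrone) over 50,000 events, normalized to wild-type cells.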

[5] = biological target: T1, Broad substrate specificity ATP-binding cassette transporter ABCG2; assay: Inhibition of BCRP (unknown origin) expressed in human HEK293/R2 cells assessed as increase in intracellular mitoxantrone accumulation by measuring fold change at 1 uM after 2 hrs in presence of mitoxantrone by flow cytometry analysis relative to control; assay type: cell-based; conditions: hek293/r2, 2 h; procedure, shortened: as §2
[6] = biological target: T1, Broad substrate specificity ATP-binding cassette transporter ABCG2; assay: Inhibition of BCRP (unknown origin) expressed in human HEK293/R2 cells assessed as increase in intracellular mitoxantrone accumulation by measuring fold change at 2 uM after 2 hrs in presence of mitoxantrone by flow cytometry analysis relative to control; assay type: cell-based; conditions: hek293/r2, 2 h; procedure, shortened: as §2
[7] = biological target: T1, Broad substrate specificity ATP-binding cassette transporter ABCG2; assay: Inhibition of BCRP (unknown origin) expressed in wild type HEK293/pcDNA3.1 cells assessed as increase in intracellular mitoxantrone accumulation at 1 to 2 uM after 2 hrs in presence of mitoxantrone by flow cytometry analysis relative to control; assay type: cell-based; conditions: hek293, 2 h, dose 1-2 µM; procedure, shortened: as §2
[8] = biological target: T1, Broad substrate specificity ATP-binding cassette transporter ABCG2; assay: Inhibition of BCRP (unknown origin) expressed in wild-type HEK293 cells mediated mitoxantrone efflux assessed as intracellular mitoxantrone level at 2 uM preincubated with mitoxantrone for 1 hr followed by compound addition and measured upto 150 mins by flow cytometry analysis; assay type: cell-based; conditions: hek293, 2.5 h
Procedure, shortened: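 Cells were preloaded with 5 μM mitoxantrone for 1 hr at 37 °C, washed, then kept in drug-free medium with or without 2 μM modulator. Cells were harvested at 0, 30, 60, 90, 120 and 150 min and intracellular mitoxantrone read by flow cytometry (FL4). Level is expressed as % of the 0-min value.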

HEK293 = assay: Effect on BCRP protein expression in human HEK293/R2 cells at 1 to 3 uM after 24 hrs by flow cytometric analysis; assay type: functional, cell-based; conditions: dose 1-3 µM
Procedure, shortened: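 HEK293/R2 and HEK293/pcDNA3.1 cells were exposed to 0, 1 or 3 μM compound for 24 hr, with 0.1–0.3% DMSO as solvent control. Cells were trypsinized and stained with FITC anti-human BCRP for 45 min at 4 °C, with an IgG2b-FITC isotype control. Surface signal was read by flow cytometry on FL1 over 50,000 events.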

BCRP (ABCG2) = biological target: T2, BCRP (ABCG2) (Homo sapiens, UniProt Q9UNQ0); assay: Inhibition of BCRP (unknown origin) expressed in HEK293/R2 cells assessed as conformational change by measuring increase in 5D3 shift at 1 uM preincubated for 15 mins followed by FITC mouse antihuman BCRP antibody addition measured after 30 mins by flow cytometry analysis; assay type: cell-based; conditions: HEK293/R2 cells expressing BCRP, time 45 min
T2 sequence (Q9UNQ0 whole entry): T1 sequence (Q9UNQ0 whole entry)
Procedure, shortened: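 5 × 10^5 HEK293/R2 cells in FACS buffer were shaken 15 min at 37 °C with 1 μM compound. FITC 5D3 anti-BCRP was then added for 30 min at 37 °C and fluorescence read by flow cytometry on FL1. Compound-only background was subtracted and the untreated DMSO shift removed. Result is % of the 1 μM Ko143-induced shift.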

[9] = biological target: T1, Broad substrate specificity ATP-binding cassette transporter ABCG2; assay: Inhibition of BCRP (unknown origin) expressed in HEK293/R2 cells assessed as reduction in BCRP protein level at 1 uM after 4 days by Western blot analysis; conditions: hek293/r2, 96 h

Q: Which results are given for COC(=O)c1cccc(COc2c(-c3ccc(OCCCCc4cn(Cc5ccccc5)nn4)cc3)oc3ccccc3c2=O)c1?
A: fold change (FC) [1]: 3.8; IC50 (L929): > 100 µM; Ratio EC50 (Homo sapiens [2]): 96; Ratio EC50 (Homo sapiens [3]): 143; Ratio EC50 2008: 167; fold change (FC) [4]: 6.8; fold change (FC) [5]: 5.9; fold change (FC) [6]: 5.7; inhibition (INH) [7]: Not Active; inhibition (INH) [8]: Not Active; Activity (HEK293): inactive; inhibition at 0.5 h, 1 µM (BCRP (ABCG2)): 100%; inhibition (INH) [9]: Not Active
